SMILES strings stand for the structures.

For data set [1], the target named is T1, BCRP (Homo sapiens, UniProt Q9UNQ0).
T1 sequence (Q9UNQ0 1-655): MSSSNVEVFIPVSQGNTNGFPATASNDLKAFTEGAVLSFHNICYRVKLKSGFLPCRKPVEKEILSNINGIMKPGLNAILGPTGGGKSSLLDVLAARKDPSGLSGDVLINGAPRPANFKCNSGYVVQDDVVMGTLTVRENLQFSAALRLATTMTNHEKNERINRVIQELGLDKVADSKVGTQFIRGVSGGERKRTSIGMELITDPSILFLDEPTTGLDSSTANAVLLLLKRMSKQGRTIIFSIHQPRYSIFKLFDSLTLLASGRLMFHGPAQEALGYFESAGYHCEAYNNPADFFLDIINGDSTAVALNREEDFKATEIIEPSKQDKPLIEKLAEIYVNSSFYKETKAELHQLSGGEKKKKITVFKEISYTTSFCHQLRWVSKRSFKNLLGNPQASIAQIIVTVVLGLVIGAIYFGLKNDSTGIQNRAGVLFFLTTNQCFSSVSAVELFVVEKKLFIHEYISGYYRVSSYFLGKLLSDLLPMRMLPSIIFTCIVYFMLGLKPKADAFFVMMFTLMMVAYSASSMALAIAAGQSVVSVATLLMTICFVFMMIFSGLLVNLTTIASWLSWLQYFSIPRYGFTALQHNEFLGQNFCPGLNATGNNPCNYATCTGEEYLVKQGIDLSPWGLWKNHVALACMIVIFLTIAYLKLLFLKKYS
In words: BCRP inhibition in Caco-2 cells. The format is in vitro ADME. In outline: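 Efflux transporter inhibition in Caco-2 monolayers. Test compound at 0.25–60 μM. Probe/reference-inhibitor pairs were digoxin/cyclosporin A (P-gp) and cladribine/Ko143 (BCRP). Probe transport was measured with and without test compound, and IC50 was derived from that inhibition.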

A further data set has as its target OATP2B1 (Homo sapiens, UniProt O94956). In words: OATP2B1 uptake inhibition in transfected HEK cells. The format is in vitro ADME. In short, it runs like this: (§1)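 HEK cells overexpressing NTCP, OAT1, OAT3, OATP2B1, OCT1 or OCT2 were incubated with probe substrate. Pairs were estrone 3-sulfate/cyclosporin A (NTCP), PAH/probenecid (OAT1), furosemide/probenecid (OAT3), estrone 3-sulfate/glibenclamide (OATP2B1), 3H-MPP+/decynium 22 (OCT1) and 3H-MPP+/imipramine (OCT2). IC50 was determined with and without test compound, at ≤50 µM for the parent and ≤10 µM for the metabolite.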

In a further data set the target is NTCP (Homo sapiens, UniProt Q14973). In words: NTCP uptake inhibition in transfected HEK cells. In kind it is in vitro ADME. In outline: as §1
A further data set relates to P-gp and BCRP. The data set can be described thus: Efflux in wildtype Caco-2 cells. The format is in vitro ADME. Conditions: human. In outline: (§2)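 Bidirectional transport was measured in wildtype Caco-2 cells and in proprietary derivatives with reduced BCRP (CPT-B1) or P-gp (CPT-P1) expression. Test compound was used at 0.5, 2 and 10 μM in wildtype cells and at 2 μM in the reduced-expression lines. Probe substrates served as positive controls and reference inhibitors as negative controls. Efflux ratios were calculated.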

Data set [2] concerns the target T1, BCRP. In words: Efflux in CPT-B1 cells. Conditions: Caco-2. In kind it is in vitro ADME. In outline:
as §2

Data set [3] is classed as in vivo, human. Conditions: healthy male volunteers.
The subject of another data set is CYP3A4. Conditions: healthy volunteers; ref data on file; cited from earlier work.
For data set [4] the following is noted: darolutamide 600 mg; ref data on file; cited from earlier work.
A further data set has as its target T2, UGT1A1 (Homo sapiens, UniProt P22309).
T2 sequence (P22309 26-533): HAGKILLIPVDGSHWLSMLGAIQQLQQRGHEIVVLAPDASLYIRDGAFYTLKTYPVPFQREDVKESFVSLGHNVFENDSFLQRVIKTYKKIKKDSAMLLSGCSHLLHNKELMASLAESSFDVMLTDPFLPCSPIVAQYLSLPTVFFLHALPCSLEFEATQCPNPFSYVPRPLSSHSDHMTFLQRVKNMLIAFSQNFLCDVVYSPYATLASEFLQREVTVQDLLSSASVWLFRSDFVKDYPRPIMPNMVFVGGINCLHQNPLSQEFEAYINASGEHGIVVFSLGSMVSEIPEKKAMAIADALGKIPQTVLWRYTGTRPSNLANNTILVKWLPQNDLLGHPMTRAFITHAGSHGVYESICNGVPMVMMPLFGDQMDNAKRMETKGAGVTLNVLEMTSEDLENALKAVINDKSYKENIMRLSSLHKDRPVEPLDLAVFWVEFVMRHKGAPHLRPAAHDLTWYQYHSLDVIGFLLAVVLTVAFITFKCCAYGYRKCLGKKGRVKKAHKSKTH
The data set can be described thus: UGT1A1 inhibition in human liver microsomes. Conditions: read-out: Ki, UGT1A1. In kind it is in vitro ADME. In outline:
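Glucuronidation of UGT-selective substrates was measured in human liver microsomes with and without test compound, using a rank-order approach. Standard inhibitors for each isoform were incubated in parallel as positive controls.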

The subject of a further data set is CYP1A2. In kind it is in vitro ADME. Conditions: primary human hepatocytes, three donors, 3 days dosing, 0.005–10 mg/l.
A further data set has as its system CYP2B6. In kind it is in vitro ADME. Conditions: primary human hepatocytes, three donors, 3 days dosing, 0.005–10 mg/l.
The target of data set [5] is T1, BCRP. In words: Efflux in BCRP-MDCK cells. In kind it is in vitro ADME. As to conditions: reduced in the presence of BCRP-specific inhibitor Ko143.
For data set [6] the following is noted: cited from earlier work.

Chain of NTCP (Q14973 whole entry): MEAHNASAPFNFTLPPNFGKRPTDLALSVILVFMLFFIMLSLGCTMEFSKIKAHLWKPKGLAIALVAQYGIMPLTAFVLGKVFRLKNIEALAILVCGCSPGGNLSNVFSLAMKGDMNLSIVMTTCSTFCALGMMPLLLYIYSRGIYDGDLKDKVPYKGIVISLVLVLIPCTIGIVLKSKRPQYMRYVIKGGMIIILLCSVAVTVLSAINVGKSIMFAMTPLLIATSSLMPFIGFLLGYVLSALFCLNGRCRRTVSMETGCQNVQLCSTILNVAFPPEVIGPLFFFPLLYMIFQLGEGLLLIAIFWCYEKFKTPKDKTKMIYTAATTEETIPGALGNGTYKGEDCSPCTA
Chain of OATP2B1 (O94956 whole entry): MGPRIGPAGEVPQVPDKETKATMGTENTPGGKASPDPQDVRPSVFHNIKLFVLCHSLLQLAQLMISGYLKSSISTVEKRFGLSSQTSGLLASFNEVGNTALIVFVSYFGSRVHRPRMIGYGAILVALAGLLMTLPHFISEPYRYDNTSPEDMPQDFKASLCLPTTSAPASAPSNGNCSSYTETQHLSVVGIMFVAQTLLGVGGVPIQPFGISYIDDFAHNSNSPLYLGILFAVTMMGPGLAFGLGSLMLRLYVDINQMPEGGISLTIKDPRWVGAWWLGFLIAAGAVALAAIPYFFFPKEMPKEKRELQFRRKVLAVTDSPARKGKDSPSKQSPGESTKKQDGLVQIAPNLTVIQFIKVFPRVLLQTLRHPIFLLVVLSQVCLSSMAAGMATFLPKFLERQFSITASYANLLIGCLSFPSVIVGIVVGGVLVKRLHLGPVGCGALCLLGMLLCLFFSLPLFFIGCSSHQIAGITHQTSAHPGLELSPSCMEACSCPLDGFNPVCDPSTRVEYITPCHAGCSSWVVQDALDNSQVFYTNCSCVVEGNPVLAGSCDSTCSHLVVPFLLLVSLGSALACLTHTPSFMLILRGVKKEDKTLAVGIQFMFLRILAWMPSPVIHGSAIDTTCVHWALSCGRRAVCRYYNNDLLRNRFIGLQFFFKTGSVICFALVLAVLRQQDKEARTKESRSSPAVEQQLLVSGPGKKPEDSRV

Take `CC(O)c1cc(C(=O)N[C@@H](C)Cn2ccc(-c3ccc(C#N)c(Cl)c3)n2)[nH]n1` (stereo partly drawn) [Darolutamide, darolutamide]: the IC50 against BCRP [1] is 1.3 µM; against OATP2B1 it was more than 50 µM; against NTCP, more than 50 µM. Moreover, in the data set on P-gp and BCRP, the efflux ratio at 0.5 μM was 78. Also, the efflux ratio at 2 μM in the data set with P-gp and BCRP amounted to 98; at BCRP [2] it was 36. The efflux ratio at 10 μM in the data set on P-gp and BCRP came out at 14. In addition, the “safety with concomitant dabigatran etexilate or midazolam” value in data set [3] is “No safety concerns were identified”. Besides, in the data set on CYP3A4, the “share of clearance attributed to CYP3A4 metabolism” value was 30%. Moreover, the “clinically relevant intestinal concentration” value in data set [4] was 270 µM.

With `CC(=O)c1cc(C(=O)N[C@@H](C)Cn2ccc(-c3ccc(C#N)c(Cl)c3)n2)[nH]n1` [Keto-darolutamide, keto-darolutamide], at UGT1A1, the Ki was 8.13 µM. In the data set with CYP1A2, the “maximal fold induction of CYP1A2” value is given as less than 2 fold. The “maximal fold induction of CYP2B6” value in the data set on CYP2B6 is given as less than 2 fold. The efflux ratio on BCRP [5] is recorded as more than 2. Moreover, the “fraction unbound in human plasma, fold lower compared with darolutamide” value in data set [6] is ~ 40 fold.

Source of the values: publication PMC6828636 (European Journal of Drug Metabolism and Pharmacokinetics, 2019).
